High-throughput results (PubChem BioAssay)
Shown are actives, neighbours in structure and some others; about 2.2% of the full set was active somewhere.
HCV NS3 hel inh – inhibitors of HCV NS3 helicase, primary screen, biochemical, Cy5 molecular beacon fluorescence | Hepatitis C virus NS3 helicase | NS3 helicase DNA unwinding | inhibition, % at 10.9 µM | actives 0.56% (n = 290,000) | AID 1800, 2009;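 active means inhibition above the mean of all tested compounds plus 3 SD, set per campaign, cut at about 35% in these data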;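 further: 0% = DMSO wells and 100% = thioflavine S control wells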
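System: HCV NS3 helicase fragment; control set: DMSO and thioflavine S; technique: Cy5 fluorescence at 0 and 60 min, beacon hairpin quenching; reagent: beacon DNA duplex substrate plus ATP; replicates: singlicate; schedule: 1 h reaction at 25 °C, ATP-initiated; medium: MOPS buffer pH 6.5 with MgCl2, DTT, Tween20, BSA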
DAGLB inhibitor – DAGLB lipase inhibitors, primary screen, biochemical, fluorescence, HTS | Diacylglycerol lipase-beta (Homo sapiens), Q8NCG7 | HEK293T DAGLB membrane lysate, EnzChek fluorogenic substrate | inhibition, % at 5.17 µM | actives 0.059% (n = 340,000) | AID 504411, 2011; in the data active means inhibition above about 34%;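 further: 0% = enzyme with vehicle and 100% = wells lacking enzyme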
core dimer inh – inhibitors of HCV core protein dimerization, primary screen, biochemical, TR-FRET, high-throughput | TR-FRET GST/Flag-core106 dimerization, 1536-well | inhibition, % at 5 µM | actives 0.33% (n = 300,000) | AID 1899, 2009;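 active means inhibition above the mean of all tested compounds plus 3 SD, set per screening campaign, cut at about 45% in these data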
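assay system = GST-tagged and Flag-tagged HCV core protein residues 1-106 | controls = unlabelled core106 and no-GST-core106 wells | incubation = compound-protein-antibody incubation 4 h at 22.5 °C | probe or stimulus = Eu donor and XL665 acceptor anti-tag antibodies | read-out = % inhibition based on acceptor/donor emission ratio | signal = TR-FRET 671 and 617 nm emission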
GRK2 inh – compounds blocking aptamer binding on GRK2 – biochemical, human GRK2, bead flow cytometry, HTS, primary screen; Beta-adrenergic receptor kinase 1 (Homo sapiens), P25098; FAM-aptamer displacement from GRK2; actives 0.59% (n = 330,000); inhibition of aptamer binding, % at 10 µM;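 active means inhibition of aptamer binding above 40%, roughly 3 SD of noise, on plates passing a quality check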;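 further: median bead fluorescence of bound FAM aptamer so fluorescent compounds give negative values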
GPR7 antagonist – GPR7 receptor antagonists, primary screen, cell-based, fluorescence, single concentration | GPR7-expressing cells, fluorescence antagonist assay | inhibition, % at 4.4 µM | Neuropeptides B/W receptor type 1 (Homo sapiens), P48145 | actives 1.1% (n = 290,000); in the data active means inhibition above about 16%, passing the limit was not always enough;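 further: cells stimulated with the agonist NPW; 0% = agonist with vehicle and 100% = vehicle without agonist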
Target sequence (P48145 whole entry, looked up): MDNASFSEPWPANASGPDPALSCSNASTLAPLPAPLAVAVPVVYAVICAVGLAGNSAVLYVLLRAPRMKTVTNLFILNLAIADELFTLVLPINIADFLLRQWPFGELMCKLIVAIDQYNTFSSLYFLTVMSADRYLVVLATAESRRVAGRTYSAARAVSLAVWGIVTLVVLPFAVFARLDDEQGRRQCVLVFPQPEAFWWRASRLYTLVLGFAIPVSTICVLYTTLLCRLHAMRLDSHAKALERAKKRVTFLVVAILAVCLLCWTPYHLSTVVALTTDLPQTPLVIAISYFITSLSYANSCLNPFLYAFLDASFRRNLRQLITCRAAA
DNA FID counter – compounds displacing fluorescent DNA intercalator, primary screen, artefact control for HCV NS3 helicase inhibitor project, biochemical, FID fluorescence | DNA fluorescent intercalator displacement | inhibition, % at 7.9 µM | actives 0.17% (n = 290,000); in the data active means inhibition above about 37%;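 further: 0% = vehicle and 100% = reference compound; higher means more ethidium bromide displaced from hairpin DNA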
GRK2 inh confirm – GRK2 aptamer-displacing inhibitors, retest, confirmation, biochemical, cherry pick 1, bead flow cytometry; shares compounds with GRK2 inh; bead-bound GRK2, FAM-aptamer displacement; aptamer displacement, % at 10 µM; actives 4% (n = 2,000);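 active means aptamer displacement above 40%, near three times the noise of non-fluorescent compounds, on plates passing quality checks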;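 further: negative values mostly reflect intrinsic compound fluorescence rather than true enhancement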
FAM quench CP1 – aptamer fluorescence quenching in GRK2 counter-screen | shares compounds with GRK2 inh | Carboxyfluorescein RNA aptamer on beads, flow cytometry quenching; active compounds read low | fluorescence response (% of DMSO), % at 10 µM | 2,000 tested, under 10 active | AID 504580;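 active means compounds that quench the bead-bound fluorescent RNA probe, cutting fluorescence to under half of the solvent control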;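 further: counterscreen run without GRK2 so only probe quenching by compound is measured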
GRK2 confirm 2 – GRK2 aptamer-displacing inhibitors, hit retest, confirmation, biochemical, cherry pick 2, bead flow cytometry; inhibition of aptamer binding, % at 10 µM; AID 504782, 2011; shares compounds with GRK2 inh; bead-bound GRK2, FAM-aptamer displacement; 360 tested, under 10 active;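 active means inhibition of aptamer binding above 40%, about triple the noise seen with nonglowing compounds, on plates passing quality control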;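 further: negative values mostly come from compounds that fluoresce themselves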
FAM quench CP2 – aptamer fluorescence quenching in GRK2 counter-screen; shares compounds with GRK2 inh; carboxyfluorescein RNA aptamer beads, flow cytometry quenching; active compounds read low; fluorescence response vs DMSO, % at 10 µM; 360 tested, under 10 active; AID 588494;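 active means response vs DMSO under 50%, meaning signal dropped by over half, treated as fluorescence quencher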;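 further: labelled aptamer on streptavidin beads without GRK2 as a quench counter-screen; 100% = bead fluorescence of DMSO wells and lower means quenching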
Active calls of the source: *; / = no result shown.

SMILES	HCV NS3 hel inh	DAGLB inhibitor	core dimer inh	GRK2 inh	GPR7 antagonist	DNA FID counter	GRK2 inh confirm	FAM quench CP1	others
COc1ccc(C(=O)NC(Cn2ccnc2)C(C)(C)C)cc1OC1CCN(C(C)C)CC1 (centres undefined)	6	-1	-21	80*	-27	20	/	/	GRK2 confirm 2=-3;FAM quench CP2=102
Cc1nc(CN2CCOCC2)cc(=O)[nH]1	0	-2	2	48*	-12	-2	1	101
CCOC(=O)C(C(=O)OCC)c1cc(Br)c2noc3c2c1C(=O)c1ccccc1-3	16	-14	15	51*	6	2	11	102
OCCN1CCN(c2nc(-c3ccccc3)c3cc(Br)ccc3n2)CC1	-66	1	-7	0	-9	1	/	/
Cc1cccc(-n2c(N)c(C(=O)NCCN3CCOCC3)c3nc4ccccc4nc32)c1	-22	/	2	100*	-11	-5	1	95
CC(C)=CCc1cc2c(=O)c3c(O)c4c(cc3oc2c(O)c1O)OC(C)C4(C)C (centres undefined)	/	/	-2	2	/	/	/	/
CC(=O)N1CCc2c(sc(NC(=O)CCS(=O)(=O)c3ccc(C)cc3)c2C#N)C1	/	2	-2	0	/	/	/	/	GRK2 confirm 2=24;FAM quench CP2=100
Cc1ccc2nc(SCC(=O)c3c[nH]c4ccccc34)[nH]c2c1	-20	-1	0	58*	3	7	-1	107
CN(C(=O)c1ccccc1F)C(c1ccccc1)c1ccccc1	-8	-4	12	2	15	-38	/	/
COC(=O)C1=C(C)NC(C)=C(C(=O)OC)C1C(=O)OCC(=O)Nc1ccc(C(C)=O)cc1	-3	-1	-1	75*	11	-9	25	93
CC1=C(/C=C/C(C)=C/C=C/C(C)=C/CO)C(C)(C)CCC1	/	-2	0	86*	/	/	5	102
CCC(CO)[n+]1c(C)cc(/C=C2\Sc3ccccc3N2Cc2ccccc2)cc1C (centres undefined)	-57	0	0	71*	0	-7	30	138
O=[N+]([O-])c1ccc(N2CCN(c3ccccc3)CC2)nc1	-7	-3	1	0	25	0	/	/
CSCCC(NC=O)C(=O)NC(C)C(=O)O (centres undefined)	/	2	/	/	/	/	/	/
O=C(c1ccc(=O)oc1)N1CCOCC1	11	0	3	87*	-7	-9	35	110
N#CCN(N=Nc1ccccc1)c1ccccc1	-15	-4	0	17	-2	-5	/	/
O=C(Cc1n[nH]c(=O)c2ccccc12)OCC(=O)c1ccc(F)cc1	/	-2	-5	0	/	/	/	/
CCCCSCCCNC(=O)c1ccc2c(c1)N(CC)C(=O)c1ccccc1S2=O (centres undefined)	-1	0	-4	47*	8	-40	/	/	GRK2 confirm 2=9;FAM quench CP2=100
COc1cccc(NC(=O)C(OC(=O)c2ccccc2NS(=O)(=O)c2cccs2)c2ccccc2)c1 (centres undefined)	-9	-1	33	100*	-5	-2	-1	100
CC(C)COC(=O)N(C)C[C@@H]1OCc2cnnn2CCCC(=O)N([C@H](C)CO)C[C@@H]1C	/	0	/	/	/	/	/	/
